This is an account of results in ChEMBL document CHEMBL4393678, “Novel Tetrahydroquinazolinamines as Selective Histamine 3 Receptor Antagonists for the Treatment of Obesity” (J Med Chem, 2019).

Each structure is given as a SMILES string. Calls of active or inactive are those of the source. The rule behind the calls is not given here.

Data set [1] is described as follows: Cmax in C57BL/6J mouse serum at 20 mg/kg, po by LC-MS/MS analysis. It is filed as ADME, organism-based. Also noted: dose 20 mg/kg, route oral. The gist of the method: (§1)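 Male C57BL/6J mice (6-8 weeks, 20 ± 5 g) fasted overnight (12-16 h) got a single 20 mg/kg oral dose as 2.5 mg/mL suspension in 1% w/v gum acacia; n=5 per time point. Serum and brain (PBS homogenate 1:6 w/v) sampled up to 24 h. Parent and demethylated metabolite quantified by LC-MS/MS after liquid-liquid extraction (C18, MRM, phenacetin internal standard; linear 0.25-200 ng/mL). Two-compartment open model fit.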

Data set [2] in a line: Ratio of fCmax in C57BL/6J mouse brain to IC50 for recombinant human Gi-coupled H3 receptor expressed in HEK293T cells assessed as reduction in histamine-induced inhibition of forskolin-stimulated cAMP accumulation. In kind it is cell-based. The gist of the method:
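Fasted male C57BL/6J mice received a single oral dose of 20 mg/kg in gum acacia suspension. Brain Cmax came from LC-MS/MS of brain homogenate. Unbound brain fraction was measured by equilibrium dialysis of brain tissue homogenate. Unbound Cmax, converted to nM, was divided by the H3R antagonist IC50 from the GloSensor cAMP assay in transfected HEK293T cells.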
A general note: Cyclic AMP is a second messenger, typically raised through Gs and lowered through Gi signalling.

Data set [3] has as its target T1, D(4) dopamine receptor (Homo sapiens) (UniProt P21917).
T1 sequence (whole entry): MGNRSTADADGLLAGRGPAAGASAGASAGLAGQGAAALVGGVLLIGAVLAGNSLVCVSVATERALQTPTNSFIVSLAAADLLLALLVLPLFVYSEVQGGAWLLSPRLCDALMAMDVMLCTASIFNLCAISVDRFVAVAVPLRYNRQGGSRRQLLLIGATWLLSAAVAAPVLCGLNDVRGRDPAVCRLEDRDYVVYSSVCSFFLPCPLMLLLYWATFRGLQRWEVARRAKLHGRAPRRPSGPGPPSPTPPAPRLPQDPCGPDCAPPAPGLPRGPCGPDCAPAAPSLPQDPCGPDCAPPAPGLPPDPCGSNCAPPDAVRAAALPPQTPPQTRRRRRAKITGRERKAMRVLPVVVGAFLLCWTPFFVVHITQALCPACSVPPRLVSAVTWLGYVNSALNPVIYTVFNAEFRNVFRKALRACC
Put plainly: Antagonist activity at D4 receptor (unknown origin).

In data set [4] the test system is Mus musculus. Put plainly: Anti-obesity activity in high fat diet-induced obese C57BL/6J mouse model assessed as reduction in body fat mass at 10 mg/kg, po measured after 6 weeks relative to control by NMR-based magnetic resonance imaging analysis. In kind it is functional. The method, boiled down:
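Male C57BL/6J mice on high-fat diet dosed orally for six weeks against a vehicle-treated high-fat diet group and a chow group. Body composition (fat mass, lean mass, % body fat) measured by EchoMRI live scanning. n=5-6. One-way ANOVA with Newman-Keuls test.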

Data set [5] has as its target D(1B) dopamine receptor (Homo sapiens) (UniProt P21918). The data set is described as follows: Agonist activity at Gs-coupled D5 receptor (unknown origin) expressed in HEK293T cells assessed as inhibition of forskolin-stimulated cAMP accumulation preincubated for 10 to 15 followed by forskolin-stimulation by Glo-sensor assay. It is filed as functional, cell-based.
Data set [6] has as its target Histamine H2 receptor (Homo sapiens, UniProt P25021). The data set is described as follows: Agonist activity at recombinant human Gs-coupled H2 receptor expressed in HEK293T cells assessed as inhibition of forskolin-stimulated cAMP accumulation preincubated for 10 to 15 followed by forskolin-stimulation by Glo-sensor assay. In kind it is functional, cell-based.
Data set [7] deals with Mus musculus. The data set is described as follows: Anorexic effect in 12 hrs fasted db/db-induced obese C57BL/6J mouse model assessed as reduction in cumulative food intake at 20 mg/kg, po pretreated for 30 mins followed by food addition measured after 4 hrs in presence of histidine decarboxylase inhibitor alpha-MDLH. In kind it is functional, organism-based. The method, boiled down:
(§2)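 Mice starved 12 h (8:00 am to 8:00 pm) with water available, then housed singly. Compound given orally in 5% gum acacia in normal saline; vehicle group received the same. Cumulative food intake measured over 4 h of the night phase (9:00 pm to 1:00 am), starting 30 min after dosing. Antagonism arms: imitet 5 mg/kg i.p. 30 min before compound, or α-methyl-DL-histidine 20 mg/kg i.p. 2 h before.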

Data set [8] in a line: AUClast in C57BL/6J mouse serum assessed as 4-(2-Amino-8-methyl-5,6,7,8-tetrahydroquinazolin-4-yl)phenol level at 20 mg/kg, po by LC-MS/MS analysis. It is filed as ADME, organism-based. Also noted: dose 20 mg/kg, time 0 - last, route oral. As to conditions: in vivo. The method, boiled down: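 Male C57BL/6J mice, 6-8 weeks, 20 ± 5 g, fasted overnight (12-16 h), n = 5 per time point. Single 20 mg/kg oral dose given by feeding needle as a 2.5 mg/mL suspension in 1% w/v gum acacia and water. Serum and brain (homogenized 1:6 w/v in PBS) sampled up to 24 h. Liquid-liquid extraction, then LC-MS/MS in positive MRM mode with phenacetin as internal standard. Linear range 0.25-200 ng/mL. Non-compartmental and compartmental analysis.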

Data set [9] in a line: Ratio of AUClast in C57BL/6J mouse brain assessed as 4-(2-Amino-8-methyl-5,6,7,8-tetrahydroquinazolin-4-yl)phenol level to AUClast in C57BL/6J mouse brain. As to conditions: in vivo. It is filed as ADME, tissue-based. The gist of the method:
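Male C57BL/6J mice (6–8 weeks) were fasted 12–16 h, then given a single oral dose of 20 mg/kg as a 2.5 mg/mL suspension in 1% gum acacia/water (n=5 per time point). Serum and brain (homogenised 1:6 in PBS) were sampled up to 24 h. Parent and demethylated metabolite were measured by LC-MS/MS (range 0.25–200 ng/mL). AUC ran to the last observation.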

A short description of data set [10]: Apparent volume of distribution in C57BL/6J mouse serum at 20 mg/kg, po by LC-MS/MS analysis. It is filed as ADME, organism-based. The method, boiled down:
as §1

Data set [11] deals with Mus musculus. Put plainly: Anorexic effect in 12 hrs fasted db/db-induced obese C57BL/6J mouse model assessed as reduction in cumulative food intake at 20 mg/kg, po pretreated for 30 mins followed by food addition measured after 4 hrs in presence of H3R agonist-imitet. It is filed as functional, organism-based. The gist of the method:
as §2

The test system of data set [12] is Mus musculus. Put plainly: In vivo antagonist activity at H3R in 12 hrs fasted db/db-induced obese C57BL/6J mouse model assessed as increase in c-FOS expression in para-ventricular nucleus of hypothalamus at 20 mg/kg, ip measured after 90 mins by immunohistochemistry-based fluorescence assay. It is filed as functional, organism-based.
Data set [13] concerns Mus musculus. The data set is described as follows: Anti-obesity activity in 16 hrs fasted db/db-induced obese C57BL/6J mouse model assessed as change in blood TG level at 20 mg/kg, po measured after 6 weeks. It is filed as functional, organism-based.
In data set [14] the target is Kappa-type opioid receptor (Homo sapiens) (UniProt P41145). Put plainly: Antagonist activity at Gi-coupled KOR (unknown origin) expressed in HEK293T cells assessed as reduction in histamine-induced inhibition of forskolin-stimulated cAMP accumulation preincubated for 10 to 15 followed by histamine addition for 10 mins and subsequent forskolin-stimulation by Glo-sensor assay. In kind it is functional, cell-based.
Chain of Kappa-type opioid receptor (Homo sapiens) (P41145 whole entry): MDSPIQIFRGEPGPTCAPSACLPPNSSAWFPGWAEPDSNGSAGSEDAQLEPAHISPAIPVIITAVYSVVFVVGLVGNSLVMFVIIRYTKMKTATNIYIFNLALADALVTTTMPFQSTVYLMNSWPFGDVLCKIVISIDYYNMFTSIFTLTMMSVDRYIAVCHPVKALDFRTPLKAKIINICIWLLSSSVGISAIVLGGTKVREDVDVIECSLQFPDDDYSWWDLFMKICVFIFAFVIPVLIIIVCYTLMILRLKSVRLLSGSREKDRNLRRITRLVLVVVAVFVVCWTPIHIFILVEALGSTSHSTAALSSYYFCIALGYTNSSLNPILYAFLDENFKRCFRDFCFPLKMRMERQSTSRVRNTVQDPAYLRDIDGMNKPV

Chain of Histamine H2 receptor (P25021 whole entry): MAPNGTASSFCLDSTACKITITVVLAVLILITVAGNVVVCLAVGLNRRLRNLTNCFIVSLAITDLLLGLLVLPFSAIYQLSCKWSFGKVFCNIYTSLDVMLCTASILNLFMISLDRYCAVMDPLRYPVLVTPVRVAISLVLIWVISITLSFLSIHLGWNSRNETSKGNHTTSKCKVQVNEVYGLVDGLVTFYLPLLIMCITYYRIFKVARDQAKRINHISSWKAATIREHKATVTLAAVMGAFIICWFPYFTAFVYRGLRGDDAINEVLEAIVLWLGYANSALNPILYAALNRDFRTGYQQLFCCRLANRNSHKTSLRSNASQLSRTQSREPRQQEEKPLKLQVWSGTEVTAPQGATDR
Chain of D(1B) dopamine receptor (Homo sapiens) (P21918 whole entry): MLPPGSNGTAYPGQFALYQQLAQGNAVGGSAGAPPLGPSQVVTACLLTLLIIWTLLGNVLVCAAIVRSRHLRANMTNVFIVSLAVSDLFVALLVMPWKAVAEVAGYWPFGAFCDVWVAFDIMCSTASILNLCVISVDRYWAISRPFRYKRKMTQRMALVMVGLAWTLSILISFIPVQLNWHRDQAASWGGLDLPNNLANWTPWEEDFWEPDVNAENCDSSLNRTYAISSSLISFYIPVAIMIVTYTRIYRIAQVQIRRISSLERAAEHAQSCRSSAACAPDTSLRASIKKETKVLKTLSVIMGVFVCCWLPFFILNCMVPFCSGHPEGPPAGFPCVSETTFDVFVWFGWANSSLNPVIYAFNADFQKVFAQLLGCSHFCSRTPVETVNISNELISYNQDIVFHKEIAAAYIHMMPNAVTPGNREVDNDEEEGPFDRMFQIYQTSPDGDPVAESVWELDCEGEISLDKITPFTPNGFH

In the case of `COc1ccc(-c2nc(N)nc3c2CCCC3C)cc1` (racemic), the Cmax – broadly, the highest concentration seen after dosing – in [1] was found to be 3360 ng/mL. For the same molecule, the Ratio in data set [2] was found to be 8.3. Also, the inhibition entry in [3] was “inactive”. Besides, the result in data set [4] and in data set [12] was Active. The INH in data set [5], in data set [6] and in [14] was more than 10 µM throughout. Further, in data set [6], the EC50 result is “Not Active”. For the same molecule, the result in [7], in [11] and in data set [13] was inactive. Also, in data set [8], the AUClast was 1646.9 ng·h/mL. Moreover, in data set [9], the “Ratio AUC” value is given as 32.4%. Further, in data set [10], the Vd/F (as a rule, the apparent distribution volume after extravascular dosing) is 28.5 L/kg.
